These molecules were tested against T1, Fe(3+)-Zn(2+) purple acid phosphatase (Phaseolus vulgaris, UniProt P80366) (assay: Inhibition of red kidney bean PAP at pH 6.2).
T1 sequence (P80366 whole entry): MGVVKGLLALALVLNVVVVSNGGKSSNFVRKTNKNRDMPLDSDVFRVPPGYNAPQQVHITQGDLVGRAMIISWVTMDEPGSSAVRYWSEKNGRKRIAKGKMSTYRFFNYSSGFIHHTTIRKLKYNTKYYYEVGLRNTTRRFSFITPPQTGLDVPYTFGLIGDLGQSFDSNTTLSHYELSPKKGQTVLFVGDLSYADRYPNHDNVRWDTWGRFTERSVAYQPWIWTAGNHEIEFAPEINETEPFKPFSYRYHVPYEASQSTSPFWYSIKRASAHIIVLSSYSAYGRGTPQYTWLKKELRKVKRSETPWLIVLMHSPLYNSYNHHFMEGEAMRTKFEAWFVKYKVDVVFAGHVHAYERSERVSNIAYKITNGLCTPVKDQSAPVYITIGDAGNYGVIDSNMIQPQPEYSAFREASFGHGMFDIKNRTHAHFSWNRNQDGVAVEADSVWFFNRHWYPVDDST
In short: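 Each enzyme was run at its own pH optimum: red kidney bean PAP at pH 6.2 and pig PAP at pH 4.9. IC50 values were determined experimentally. Separate inhibition constants were derived for binding to the free enzyme and to the enzyme–substrate complex.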
In the case of `CCCCCCCCCCOC(c1cccc2ccccc12)P(=O)(O)O` (racemic) [(+/-)-decyloxy(naphthalen-1-yl)methylphosphonic acid], the Ki is reported as 4 µM.
`CCCCCCOC(c1cccc2ccccc12)P(=O)(O)O` (racemic) [(+/-)-hexyloxy(naphthalen-1-yl)methylphosphonic acid] gave a Ki of 1470 µM.
`CCCCCCCCOC(c1cccc2ccccc12)P(=O)(O)O` (racemic) [(+/-)-naphthalen-1-yl(octyloxy)methylphosphonic acid] gave a Ki of 50 µM.

— BindingDB's records for doi:10.1016/j.bmcl.2008.10.125 (The University of Queensland, 2008)
